Results from different studies.
Protocols differ between the studies behind these lines.
Observed: cell growth or viability

O=c1c2cc(Cl)ccc2nc(-c2ccccc2)n1N=Cc1ccccc1O — IC50 (LLC-PK1; MTT; 72 h): 75.7 µM
CC(=NNC(=O)c1cc(-c2ccccc2)n(-c2ccc(S(N)(=O)=O)cc2)n1)c1ccc(C)cc1 — IC50 (HT-29; fluorescence; 48 h): 21.8 µM
O=c1c2cc(Cl)ccc2nc(-c2ccccc2)n1N=Cc1cccc([N+](=O)[O-])c1 — IC50 (LLC-PK1; MTT; 72 h): 149 µM
Cc1ccc(S(=O)(=O)n2cc(CN3CCN(c4ccc(C(=O)NO)cc4)CC3)c3ccccc32)cc1 — IC50 (LLC-PK1; 48 h): 8.82 µM
COc1cccc(-c2cc(NCc3ccc4c(c3)OCO4)nc(N)n2)c1 — IC50 (A2780; 72 h): 0.0901 µM
COc1cccc2c1C(=O)c1c(O)c3c(c(O)c1C2=O)C[C@@](O)(C(=O)CO)C[C@@H]3O[C@H]1C[C@H](N)[C@H](O)[C@H](C)O1 — IC50 (LLC-PK1; 48 h): 2.34 µM
NS(=O)(=O)c1ccc(-n2nc(C(=O)NN=Cc3ccccc3O)cc2-c2ccccc2)cc1 — IC50 (HT-29; fluorescence; 48 h): 20 µM
CC(C)(C)c1cnc(CSc2cnc(NC(=O)C3CCN(C(=O)CCCCCCCN4Cc5cc6c(cc5C4)C(=O)N(C4CCC(=O)NC4=O)C6=O)CC3)s2)o1 (centres unmarked) — IC50 (SK-UT-1; MTT): 0.106 µM
NS(=O)(=O)c1ccc(-n2nc(C(=O)NN3C(=O)c4ccccc4C3=O)cc2-c2ccccc2)cc1 — IC50 (HT-29; fluorescence; 48 h): 48.3 µM
CCOc1ccc(C=Nn2c(-c3ccccc3)nc3ccc(Cl)cc3c2=O)cc1 — IC50 (LLC-PK1; MTT; 72 h): 136 µM
NS(=O)(=O)c1ccc(-n2nc(C(=O)NN3C(=O)CCC3=O)cc2-c2ccccc2)cc1 — IC50 (HT-29; fluorescence; 48 h): 31.4 µM
O=c1c2cc(Cl)ccc2nc(-c2ccccc2)n1N=Cc1ccc([N+](=O)[O-])cc1 — IC50 (LLC-PK1; MTT; 72 h): 115 µM
O=C(CCSSc1ccccc1/C=N/NC(=O)c1ccccc1)OC[C@H]1OC(O)[C@H](O)[C@@H](O)[C@@H]1O (some centres unmarked) — IC50 (A2780; MTT): 23 µM
O=c1c2cc(Cl)ccc2nc(-c2ccccc2)n1N=Cc1ccccc1Cl — IC50 (LLC-PK1; MTT; 72 h): 351 µM
NS(=O)(=O)c1ccc(-n2nc(-c3nnc(CCl)o3)cc2-c2ccccc2)cc1 — IC50 (HT-29; fluorescence; 48 h): 29.5 µM
O=C(NO)c1ccc(N2CCN(Cc3cnc4ccccc4c3)CC2)cc1 — IC50 (LLC-PK1; 48 h): > 69.1 µM
Nc1cccc2c1C(=O)N(C1CCC(=O)NC1=O)C2=O (centres unmarked) — IC50 (SU-DHL-4; CCK-8; 7 days): > 20 µM
CN1CCC(NC2CCc3[nH]c4c(C(N)=O)ccc(-c5ccccc5Cl)c4c3C2)CC1 (centres unmarked) — IC50 (SU-DHL-4; 96 h): 0.0223 µM
CC(=O)OC[C@H]1O[C@@H]([S-])[C@H](OC(C)=O)[C@@H](OC(C)=O)[C@@H]1OC(C)=O.CCP(CC)CC.[Au+] — IC50 (IMR-90; MTT; 48 h): 5.27 µM
O=c1c2cc(Cl)ccc2nc(-c2ccccc2)n1N=Cc1ccccc1 — IC50 (LLC-PK1; MTT; 72 h): 303 µM
